What was measured:
DU-145 = assay: Antiproliferative activity against human DU145 cells after 96 hrs by sulforhodamine B assay; type: functional, cell-based; details: DU-145, 96 h
LNCaP = assay: Antiproliferative activity against human LNCAP cells after 96 hrs by sulforhodamine B assay; type: functional, cell-based
[1] = Antiproliferative activity against human WM164 cells after 48 hrs by sulforhodamine B assay; type: functional, cell-based; details: WM164, 48 h
PPC-1 = assay: Antiproliferative activity against human PPC1 cells after 96 hrs by sulforhodamine B assay; type: functional, cell-based; details: PPC-1, 96 h
PC-3 = assay: Antiproliferative activity against human PC3 cells after 96 hrs by sulforhodamine B assay; type: functional, cell-based; details: PC-3, 96 h
Bos taurus = organism: Bos taurus; assay: Inhibition of bovine brain tubulin polymerization after 15 mins by spectrophotometric analysis
Outline: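 Bovine brain tubulin (>97% pure, 0.4 mg per assay) mixed with compound at 5, 10 or 20 µM, with 5% DMSO as vehicle control. Buffer: 80 mM PIPES, 2.0 mM MgCl2, 0.5 mM EGTA, 1 mM GTP, pH 6.9. Polymerization followed at 37 °C as absorbance at 340 nm, read every minute for 15 min.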

A-375 = assay: Antiproliferative activity against human A375 cells after 48 hrs by sulforhodamine B assay; type: functional, cell-based; details: A-375, 48 h

Structure (SMILES)	IC50 (DU-145) [µM]	IC50 (LNCaP) [µM]	IC50 (PC-3) [µM]	inhibition (Bos taurus)	IC50 (A-375) [µM]	IC50 [1] [µM]	IC50 (PPC-1) [µM]
COc1cc(C(=O)c2c[nH]c(-c3ccc(Cl)cc3)n2)cc(OC)c1O	1	0.55	0.3	Dose-dependent effect	0.68	0.5	0.58
COc1ccc2cc(C(=O)c3cc(OC)c(OC)c(OC)c3)[nH]c2c1	> 10	> 10	> 10	Dose-dependent effect	> 10	> 10	> 10
COc1cc(C(=O)c2cn(Cc3ccccc3)c(-c3ccc(C)cc3)n2)cc(OC)c1OC	1.5	0.68	0.47	Dose-dependent effect	1.06	1.17	0.78
COc1cc(C(=O)c2cc3ccc(F)cc3n2C)cc(OC)c1OC	> 10	1.05	> 10	Dose-dependent effect	5.87	7.5	8.3
COc1ccc2cc(C(=O)c3cc(OC)c(OC)c(OC)c3)n(S(=O)(=O)c3ccccc3)c2c1	> 10	> 10	2.66	Dose-dependent effect	8.22	> 10	1.05
COc1cc(C(=O)c2cc3ccc(Cl)cc3n2C)cc(OC)c1OC	> 10	1.04	3.76	Dose-dependent effect	6.65	8.08	4.33
COc1cc(C(=O)c2c[nH]c(-c3ccc4[nH]c(C(=O)c5cc(OC)c(OC)c(OC)c5)cc4c3)n2)cc(OC)c1OC	5.92	1.07	2.63	Dose-dependent effect	1.8	1.7	4.58

Now from value to molecule, other results behind:

IC50 (DU-145) [µM]	IC50 (LNCaP) [µM]	IC50 (PC-3) [µM]	inhibition (Bos taurus)	IC50 (A-375) [µM]	Structure (SMILES)	IC50 [1] [µM]	IC50 (PPC-1) [µM]
> 10	> 10	> 10	Dose-dependent effect	> 10	COc1ccc(-c2nc(C(=O)c3ccc(F)cc3)cn2C)cc1	> 10	> 10
0.13	0.07	0.04	Dose-dependent effect	0.1	COc1ccc(S(=O)(=O)n2cc(C(=O)c3ccc(F)cc3)nc2-c2ccc(N(C)C)cc2)cc1	0.1	0.06
> 10	> 10	> 10	Dose-dependent effect	> 10	COc1cc(C(=O)c2cc3ccc(Cl)cc3[nH]2)cc(OC)c1OC	> 10	> 10
> 10	> 10	> 10	Dose-dependent effect	> 10	COc1cc(C(=O)c2nc3ccccc3[nH]2)cc(OC)c1OC	> 10	> 10
> 10	> 10	> 10	Dose-dependent effect	> 10	COc1cc(C(=O)c2cc3ccc(F)cc3[nH]2)cc(OC)c1OC	> 10	> 10
0.17	0.13	0.13	Dose-dependent effect	0.11	COc1cc(C(=O)c2c[nH]c(-c3ccc(C)cc3)n2)cc(OC)c1O	0.12	0.11
> 10	> 10	> 10	Dose-dependent effect	> 10	COc1cc(C(=O)c2cc3ccc(F)cc3n2S(=O)(=O)c2ccccc2)cc(OC)c1OC	> 10	> 10
> 10	> 10	> 10	Dose-dependent effect	1.47	COc1cc(C(=O)c2cc3cc(Cl)ccc3[nH]2)cc(OC)c1OC	2.16	> 10
